Source: paper PMC10092581 (Chemistry (Weinheim an Der Bergstrasse, Germany), 2022)
Like-named read-outs stand apart in the source and are kept apart here.

Columns and labels:
LoVo colon cancer cells = test: MTT cross-resistance, sensitive colon cells; type: cell-based, human; settings: 72 h, read-out: IC50 (μM)±SD LoVo
How it was run: (§1)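 LoVo, LoVo MDR and LoVo-OXP cells were grown in F-12 HAM'S with 10% FCS, antibiotics and 2 mM glutamine at 37 °C, 5% CO2. LoVo-OXP had been selected over 17 months in increasing oxaliplatin. Cells (3–8×10^3/well) were exposed 72 h in triplicate, with DMSO at 0.5% final. MTT was added for 5 h, followed by SDS/0.01 M HCl overnight, then A570. IC50 came from a 4-PL fit over ≥4 experiments; RF = IC50 resistant/IC50 LoVo.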

[1] = tested on: LoVo MDR colon cancer cells; test: MTT cross-resistance, multi-drug resistant cells; type: cell-based, human
How it was run: as §1

[2] = tested on: A2780 ADR ovarian cancer cells; test: MTT cross-resistance, multi-drug resistant ovarian cells; type: cell-based, human
How it was run: (§2)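 A2780 and A2780 ADR cells were grown in RPMI-1640 with 10% FCS, antibiotics and 2 mM glutamine at 37 °C, 5% CO2. Cells (3–8×10^3/well) were given compound after 24 h and exposed 72 h in triplicate, with DMSO at 0.5% final. MTT was added for 5 h, followed by SDS/0.01 M HCl overnight, then A570 as % of untreated control. IC50 came from a 4-PL fit over ≥4 experiments; RF = IC50 A2780 ADR/IC50 A2780.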

[3] = tested on: A2780 ovarian adenocarcinoma cells; test: MTT cross-resistance, sensitive ovarian cells; type: cell-based; settings: Homo sapiens, A2780, 72 h, read-out: IC50 (μM)±SD A2780
How it was run: as §2

[4] = tested on: LoVo‐OXP colon cancer cells; settings: as previously reported; cited from earlier work
[5] = tested on: LoVo‐OXP colon cancer cells; test: MTT cross-resistance, oxaliplatin-resistant cells; type: cell-based, human
How it was run: as §1

[6] = tested on: H157 lung cancer cell spheroids; test: 3D spheroid cytotoxicity, acid phosphatase; type: cell-based, human; settings: read-out: IC50 (μM)±SD H157 spheroids; 3D spheroids, 72 h, APH assay
How it was run: (§3)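 H157 or A2780 cells were seeded at 2.5×10^3 cells/well in round-bottom non-treated plates. The medium was phenol red-free RPMI-1640 with 10% FCS plus 20% methyl cellulose stock solution. Spheroids were exposed 72 h to increasing concentrations, with the compound added from DMSO to a final 0.5%. Viability was read by a modified acid phosphatase assay, and IC50 was fitted by a 4-parameter logistic model.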

[7] = tested on: PSN‐1 pancreatic cancer cells; test: MTT cytotoxicity, 72 h; type: cell-based, human; settings: read-out: IC50 (μM)±SD PSN‐1, MTT test
[8] = tested on: H157 lung carcinoma cells; test: MTT cytotoxicity, 72 h; type: cell-based, human; settings: read-out: IC50 (μM)±SD H157, MTT test
How it was run: (§4)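 The 2008 and H157 cells were kept in RPMI-1640, and A375 cells in DMEM, each with 10% FCS, antibiotics and 2 mM glutamine, at 37 °C, 5% CO2. Cells (3–8×10^3/well) were exposed 72 h in triplicate, with DMSO at 0.5% final. MTT was added for 5 h, followed by SDS/0.01 M HCl overnight, then A570 relative to untreated wells. IC50 came from a 4-PL fit, means of ≥4 independent experiments.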

[9] = tested on: HCT‐15 colon cancer cells; test: MTT cytotoxicity, 72 h; type: cell-based, human; settings: read-out: IC50 (μM)±SD HCT‐15, MTT test
[10] = tested on: A431 cervical carcinoma cells; test: MTT cytotoxicity, 72 h; type: cell-based, human; settings: read-out: IC50 (μM)±SD A431, MTT test
[11] = tested on: A2780 ovarian cancer cell spheroids; test: 3D spheroid cytotoxicity, acid phosphatase; type: cell-based, human; settings: read-out: IC50 (μM)±SD A2780 spheroids; 3D spheroids, 72 h, APH assay
How it was run: as §3

A375 melanoma cells = test: MTT cytotoxicity, 72 h; type: cell-based, human; settings: read-out: IC50 (μM)±SD A375, MTT test
How it was run: as §4

[12] = tested on: 2008 ovarian cancer cells; test: MTT cytotoxicity, 72 h; type: cell-based, human; settings: read-out: IC50 (μM)±SD 2008, MTT test
How it was run: as §4

[13] = tested on: MCF‐7 breast cancer cells; test: MTT cytotoxicity, 72 h; type: cell-based, human; settings: read-out: IC50 (μM)±SD MCF‐7, MTT test
H157 cells [14] = test: Transmission electron microscopy; type: cell-based, human; settings: 24 h, IC50 concentrations
How it was run: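 About 10^6 H157 cells were treated 24 h after seeding and incubated a further 24 h; untreated and auranofin-treated cells served as references. Cells were fixed in 1.5% glutaraldehyde in 0.2 M sodium cacodylate pH 7.4, post-fixed in 1% OsO4 and embedded in epoxy. Sections were 1 μm (toluidine blue) or 90 nm (uranyl acetate/lead citrate), imaged at 75 kV.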

H157 cells [15] = test: Apoptosis induction; type: cell-based, human; settings: 48 h, IC50 doses
[16] = RF=IC50 resistant cells/IC50 sensitive cells

**Q.** Which results are given for COc1cccc2c1C(=O)c1c(O)c3c(c(O)c1C2=O)C[C@@](O)(C(=O)CO)C[C@@H]3O[C@H]1C[C@H](N)[C@H](O)[C@H](C)O1 [Doxorubicin]?
**A.** IC50 (LoVo colon cancer cells; Homo sapiens, LoVo): 1.1 ± 0.2 µM; IC50 ([1]; Homo sapiens, LoVo, 72 h, read-out: IC50 (μM)±SD LoVo MDR): 19.2 ± 2.3 µM; RF (LoVo MDR/LoVo) [1, 16]: 17.5 –; IC50 ([2]; Homo sapiens, A2780 ADR, 72 h, read-out: IC50 (μM)±SD A2780 ADR): 0.16 ± 0.03 µM; RF (A2780 ADR/A2780) [2, 16]: 16.0 –; IC50 [3]: 0.01 ± 0.001 µM

**Q.** Which IC50 (LoVo colon cancer cells; MTT test) does the source give for O=C(O)C(=O)O.[NH-][C@@H]1CCCC[C@H]1[NH-].[Pt+2] [oxaliplatin] here?
**A.** The IC50 was 1.1 ± 0.6 µM.

**Q.** And the “resistance of LoVo OXP cells vs parental cells” value [4]?
**A.** The value was “about 13 fold”.

**Q.** And the “RF (LoVo‐OXP/LoVo)” value [5, 16]?
**A.** Its value is “ND 13.0”.

**Q.** And the IC50 ([5]; read-out: IC50 (μM)±SD LoVo‐OXP, 72 h, MTT test)?
**A.** The IC50 was 14.3 µM.

**Q.** Which IC50 [6] does the source give for N.N.[Cl][Pt][Cl] [Cisplatin] here?
**A.** Its IC50 is 52.5 ± 1.3 µM.

**Q.** And the IC50 [7]?
**A.** The IC50 was 12.1 ± 2.9 µM.

**Q.** What about the IC50 [8] of the same molecule?
**A.** Its IC50 is 5.9 ± 1.1 µM.

**Q.** And the IC50 [9]?
**A.** The IC50 was 11.3 ± 1.5 µM.

**Q.** What about the IC50 [10] of the same molecule?
**A.** Its IC50 is 1.4 ± 0.3 µM.

**Q.** What about the IC50 [11] of the same molecule?
**A.** The IC50 was 74.2 ± 8.9 µM.

**Q.** What about the IC50 (A375 melanoma cells) of the same molecule?
**A.** The IC50 was 3.1 ± 0.4 µM.

**Q.** And the IC50 [12]?
**A.** Its IC50 is 2.2 ± 1.3 µM.

**Q.** What about the IC50 [13] of the same molecule?
**A.** Its IC50 is 8.8 ± 1 µM.

**Q.** For CC(=O)OC[C@H]1O[C@@H]([S-])[C@H](OC(C)=O)[C@@H](OC(C)=O)[C@@H]1OC(C)=O.CCP(CC)CC.[Au+] [Auranofin, 2,3,4,6‐tetra‐o‐acetyl‐ L‐thio‐β‐D‐glyco‐pyranosato ‐S‐(triethyl‐phosphine) gold(I)], which IC50 [7] is on record?
**A.** Its IC50 is 1 ± 0.4 µM.

**Q.** And the IC50 [8]?
**A.** Its IC50 is 1.6 ± 0.3 µM.

**Q.** What about the IC50 [9] of the same molecule?
**A.** Its IC50 is 0.1 ± 0.02 µM.

**Q.** And the “mitochondrial morphology (TEM)” value (H157 cells [14])?
**A.** Its value is “dramatic swelling of the mitochondria”.

**Q.** And the IC50 [10]?
**A.** The IC50 was 2 ± 0.8 µM.

**Q.** And the IC50 (A375 melanoma cells)?
**A.** The IC50 was 2.3 ± 1 µM.

**Q.** What about the “apoptosis, cellular morphological changes (Hoechst 33258)” value (H157 cells [15]) of the same molecule?
**A.** Its value is “brightly stained nuclei and morphological features typical of cells undergoing apoptosis”.

**Q.** What about the IC50 [12] of the same molecule?
**A.** The IC50 was 1 ± 0.2 µM.

**Q.** What about the IC50 [13] of the same molecule?
**A.** The IC50 was 0.9 ± 0.3 µM.
